Test [1] is described as follows: The degree of collagen cross-linking by hydrothermal shrinkage temperature was determined. The class given is functional. In short, it runs like this:
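Purified skin collagen matrices incubated 48 h at room temperature with samples at 4 mM in 85% glycerol; hydrothermal shrinkage onset temperature (Ts) recorded, with untreated matrix as reference. Means of five experiments with SEM; significance versus tannic acid at p<0.05.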

The nature of test [2]: Effective dose required for antioxidant activity was measured as dose giving 50% decolorization of 2,2-diphenyl-1-picryl-hydrazyl (DPPH). The class given is functional. The method, boiled down: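 DPPH radical scavenging: compounds serially diluted ([…]), incubated with […] in 75% ethanol for 15 min at room temperature; absorbance read at 550 nm. ED50 (dose giving 50% decolorization) obtained by linear regression of absorbance curves; means of five experiments, SEM reported.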
In general terms: DPPH is a stable violet radical that fades when it is reduced.

Regarding `O=C(O)c1cc(OCCNC(=O)c2cc(OCCNC(=O)c3cc(O)c(O)c(O)c3)cc(OCCNC(=O)c3cc(O)c(O)c(O)c3)c2)cc(OCCNC(=O)c2cc(OCCNC(=O)c3cc(O)c(O)c(O)c3)cc(OCCNC(=O)c3cc(O)c(O)c(O)c3)c2)c1`, the Ts in test [1] was determined as 57.9 °C. The compound also came in with an ED50 in test [2] of 7.4 µM.

In turn, `O=C(O)c1cc(O)c(O)c(O)c1` displayed a Ts in test [1] of 57.5 °C. Moreover, the ED50 in test [2] turned out to be 14.3 µM.

In test [1], `O=C(O)c1cc(OCCNC(=O)c2cc(O)c(O)c(O)c2)cc(OCCNC(=O)c2cc(O)c(O)c(O)c2)c1` yielded a Ts of 58.4 °C. In test [2], this compound showed an ED50 of 13.7 µM.

For the compound `O=C(OC[C@H]1O[C@@H](OC(=O)c2cc(O)c(O)c(OC(=O)c3cc(O)c(O)c(O)c3)c2)[C@H](OC(=O)c2cc(O)c(O)c(OC(=O)c3cc(O)c(O)c(O)c3)c2)[C@@H](OC(=O)c2cc(O)c(O)c(OC(=O)c3cc(O)c(O)c(O)c3)c2)[C@@H]1OC(=O)c1cc(O)c(O)c(OC(=O)c2cc(O)c(O)c(O)c2)c1)c1cc(O)c(O)c(OC(=O)c2cc(O)c(O)c(O)c2)c1`, the Ts in test [1] is 59.5 °C. Also, the ED50 in test [2] came to 2.9 µM.

`O=C(O)c1cc(OCCNC(=O)c2cc(OCCNC(=O)c3cc(OCCNC(=O)c4cc(O)c(O)c(O)c4)cc(OCCNC(=O)c4cc(O)c(O)c(O)c4)c3)cc(OCCNC(=O)c3cc(OCCNC(=O)c4cc(O)c(O)c(O)c4)cc(OCCNC(=O)c4cc(O)c(O)c(O)c4)c3)c2)cc(OCCNC(=O)c2cc(OCCNC(=O)c3cc(OCCNC(=O)c4cc(O)c(O)c(O)c4)cc(OCCNC(=O)c4cc(O)c(O)c(O)c4)c3)cc(OCCNC(=O)c3cc(OCCNC(=O)c4cc(O)c(O)c(O)c4)cc(OCCNC(=O)c4cc(O)c(O)c(O)c4)c3)c2)c1` had a Ts in test [1] of 57 °C. Also, the ED50 in test [2] is 4.7 µM.

The values are drawn from ChEMBL document CHEMBL1135842, “Synthesis and biological activity of polygalloyl-dendrimers as stable tannic acid mimics” (Bioorg Med Chem Lett, 2002).
